Measured values reported in ChEMBL document CHEMBL3244390, “New antiarrhythmic agents. 1. Primary alpha-amino anilides” (J Med Chem, 1979).

Legend:
[1] = test system: Canis familiaris; test: Toxicity in iv dosed coronary ligated dog assessed as concentration required to cause mortality measured 87 mins after end of infusion; assay type: organism-based, Canis lupus familiaris; conditions: in vivo, 1.45 h
Method in brief: (§1)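 Dogs with ventricular arrhythmias from coronary artery ligation (Harris method) received drug by infusion, with the ectopic beat incidence monitored. Clearing was defined as less than 5% ectopic beats for 5 min. Infusion was stopped at clearing or when toxicity was observed. The dose was recorded at the time of the endpoint. Mortality was noted, including death after the end of infusion.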

[2] = test system: Mus musculus; test: Antiarrhythmic activity in Swiss albino mouse assessed as protection against chloroform-induced fibrillation at 100 mg/kg, sc relative to control; assay type: functional, Heart; conditions: route subcutaneous
Method in brief: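 Mice (18–25 g) were dosed and exposed to CHCl3 vapor 20 min later until respiration ceased. Presence or absence of ventricular fibrillation was judged through the opened thorax, and protection was scored as the fraction of animals free of fibrillation. A preliminary 100 mg/kg dose was used to estimate doses for the full screen.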

[3] = test system: Mus musculus; test: Toxicity in Swiss albino mouse assessed as induction of ataxia at 100 mg/kg, sc relative to control; assay type: organism-based; set-up: dose 100 mg/kg, route subcutaneous; conditions: in vivo
Method in brief: (§2)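 Single preliminary dose of 100 mg/kg. Mice (18–25 g) were watched for overt CNS toxicity signs, including convulsions, ataxia and loss of righting reflex, during the 20 min between treatment and exposure to CHCl3 vapor.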

[4] = Half life in dog; assay type: ADME, organism-based, Canis lupus familiaris; conditions: in vivo
[5] = test system: Canis familiaris; test: Antiarrhythmic activity in coronary ligated dog assessed as reduction of ventricular rates at 0.5 mg/kg, iv measured for 5 mins relative to control; assay type: functional, Canis lupus familiaris, Heart
[6] = test system: Canis familiaris; test: Antiarrhythmic activity in coronary ligated dog assessed as reduction of ventricular ectopic beats to <5% of total ventricular beats at 0.5 mg/kg, iv measured for 5 mins relative to control; assay type: functional, Canis lupus familiaris, Heart; set-up: scale not given: the % may be the effect or the level left
[7] = test system: Canis familiaris; test: Antiarrhythmic activity in coronary ligated dog assessed as reduction of mean arterial blood pressure at 0.5 mg/kg, iv measured for 5 mins relative to control; assay type: functional, Canis lupus familiaris, Artery
[8] = test system: Mus musculus; test: Antiarrhythmic activity in sc dosed Swiss albino mouse assessed as protection against chloroform-induced fibrillation relative to control; assay type: functional; conditions: Heart
Method in brief: (§3)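 Mice (18–25 g) were dosed and observed for signs of toxicity. Twenty minutes after dosing they were exposed to CHCl3 vapor until respiration ceased, and ventricular fibrillation was scored by inspecting the opened thorax.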

[9] = test system: Canis familiaris; test: Antiarrhythmic activity in iv dosed coronary ligated dog assessed as concentration required to reduce ventricular ectopic beats to <5% of total ventricular beats measured for 5 mins; assay type: functional, Canis lupus familiaris, Heart
Method in brief: (§4)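 Clearing was defined as less than 5% ectopic beats for 5 min, and the infusion was shut off at clearing or when toxicity appeared. Doses are in mmol/kg, reported as means with standard deviations over the experiments.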

[10] = test system: Mus musculus; test: Antiarrhythmic activity in sc dosed Swiss albino mouse assessed as protection against chloroform-induced fibrillation relative to lidocaine; assay type: functional, Heart; method in brief: as §3
[11] = test system: Mus musculus; test: Toxicity in Swiss albino mouse assessed as induction of loss of righting reflex at 100 mg/kg, sc relative to control; assay type: organism-based; set-up: dose 100 mg/kg, route subcutaneous; conditions: in vivo; method in brief: as §2
[12] = test system: Canis familiaris; test: Toxicity in iv dosed coronary ligated dog assessed as concentration required to cause convulsions; assay type: organism-based, Canis lupus familiaris; conditions: in vivo; method in brief: as §4
[13] = test system: Mus musculus; test: Toxicity in Swiss albino mouse assessed as induction of convulsions at 100 mg/kg, sc relative to control; assay type: organism-based; set-up: dose 100 mg/kg, route subcutaneous; conditions: in vivo; method in brief: as §2
[14] = test system: Canis familiaris; test: Toxicity in iv dosed coronary ligated dog assessed as concentration required to cause mortality; assay type: organism-based, Canis lupus familiaris; conditions: in vivo; method in brief: as §1
[15] = Oral bioavailability in dog; assay type: ADME, organism-based, Canis lupus familiaris; conditions: in vivo
[16] = Half life in human; assay type: ADME, organism-based; conditions: in vivo

half-life [4] [h] | bioavailability [15] [%] | half-life [16] [h] | SMILES | Activity [1] [mmol/kg] | Activity [2] [%] | Activity [3] [%] | Activity [5] [bpm] | Activity [6] [%] | Activity [7] [Torr] | ED50 [8] [µmol/kg] | Activity [9] [mmol/kg] | Ratio ED50 [10] | Activity [11] [%] | Activity [12] [mmol/kg] | Activity [13] [%] | Activity [14] [mmol/kg]
– | – | – | CCc1cccc(CC)c1NC(=O)C(C)N.Cl (stereo unspecified) | – | 20 | 100 | 124 | 2 | 140 | 530 | 0.26 | 0.5 | 0 | 0.23 | 10 | 0.45
– | – | – | CCc1cccc(C)c1NC(=O)CN.Cl | – | 20 | 100 | – | – | – | 1300 | – | 0.2 | 0 | – | 0 | –
– | – | – | Cc1cc(C)c(NC(=O)CN)c(C)c1.Cl | – | 10 | 100 | – | – | – | 790 | – | 0.3 | 0 | – | 80 | –
1.5 | – | – | CCC(N)C(=O)Nc1c(C)cccc1C.Cl (stereo unspecified) | – | – | – | – | – | – | – | – | – | – | – | – | –
– | – | – | CCc1cccc(CC)c1NC(=O)C(N)CC.Cl (stereo unspecified) | – | 100 | 100 | – | – | – | 230 | – | 1.2 | 0 | – | 100 | –
– | – | – | CCN(CC)CC(=O)Nc1c(C)cccc1C.Cl | – | 100 | 100 | 133 | 4 | 101 | 260 | 0.21 | – | 100 | 0.27 | 100 | –
– | – | – | Cc1cccc(C)c1NC(=O)[C@@H](C)N.Cl | – | 10 | 70 | 123 | 0 | 105 | 930 | 0.31 | 0.3 | 0 | 0.21 | 0 | –
– | – | – | Cc1cccc(C)c1NC(=O)[C@H](C)N.Cl | – | 0 | 0 | 99 | 0 | 85 | 3100 | 0.11 | 0.1 | 0 | – | 0 | –
– | – | – | CCc1cccc(CC)c1NC(=O)CN.Cl | – | 10 | 100 | – | – | – | 1200 | – | 0.2 | 0 | – | 0 | –
4.7 | 80 | 11 | Cc1cccc(C)c1NC(=O)C(C)N.Cl (racemic) [TOCAINIDE HYDROCHLORIDE] | – | 20 | 10 | 148 | 2 | 108 | 1300 | 0.32 | 0.2 | 0 | 0.3 | 0 | –
– | – | – | Cc1cccc(C)c1NC(=O)C(N)c1ccccc1.Cl (stereo unspecified) | – | 80 | 100 | – | – | – | 220 | – | 1.2 | 100 | – | 100 | –

SMILES | half-life [4] [h] | bioavailability [15] [%] | half-life [16] [h] | Activity [1] [mmol/kg] | Activity [2] [%] | Activity [3] [%] | Activity [5] [bpm] | Activity [6] [%] | Activity [7] [Torr] | ED50 [8] [µmol/kg] | Activity [9] [mmol/kg] | Ratio ED50 [10] | Activity [11] [%] | Activity [12] [mmol/kg] | Activity [13] [%] | Activity [14] [mmol/kg]
Cc1cccc(C)c1NC(=O)CN.Cl | 3.7 | – | – | 0.56 | 10 | 0 | 123 | 0 | 85 | 900 | 0.48 | 0.3 | 0 | 0.48 | 0 | –
